Compound activity from PubChem BioAssay.
NR3A LBD binder – modulates the human NR3A ligand-binding domain; Tm shift relative to glycine control, % at 25 µM; 2.5% of 340,000 active; AID 1259313; NR3A LBD differential scanning fluorimetry, Tm shift; 0% = protein alone, 100% = glycine-bound protein;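 active means melting temperature shift of at least 10% of the positive control shift, at one fixed dose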
EBI2 antag – antagonists of human EBI2 receptor; P32249; EBI2 beta-arrestin recruitment, luminescence, 7a,25-OHC stimulated; inhibition, % at 5 µM; 0.81% of 360,000 active; AID 651636; in the data active means inhibition above about 38%;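 further: enzyme fragment complementation signal reports receptor beta-arrestin coupling in cells; 0% = agonist plus DMSO wells and 100% = wells without agonist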
MPTP block – inhibitors of mitochondrial permeability transition pore; isolated mouse mitochondria, Ca2+ swelling absorbance, 30 min; inhibition, % at 10 µM; 1.4% of 360,000 active; AID 602449;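 active means inhibition of 50% or more, scaled per plate between neutral and stimulator controls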;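 further: 0% = DMSO wells given calcium and 100% = 1 mM EGTA wells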
SENP1 inh – SENP1 (human) catalytic domain inhibition. Q9P0U3. recombinant SENP1 catalytic domain, CyPet-SUMO1-YPet FRET cleavage. inhibition, % at 10 µM. 0.21% of 360,000 active. AID 624204;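 active means inhibition at least 30% at 10 µM, raw YFP signal under a set limit, fluorescence ratio 0.5 to 1.5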;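 further: 0% = enzyme with DMSO and 100% = no enzyme wells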
Target sequence (Q9P0U3 419-644 limits assumed): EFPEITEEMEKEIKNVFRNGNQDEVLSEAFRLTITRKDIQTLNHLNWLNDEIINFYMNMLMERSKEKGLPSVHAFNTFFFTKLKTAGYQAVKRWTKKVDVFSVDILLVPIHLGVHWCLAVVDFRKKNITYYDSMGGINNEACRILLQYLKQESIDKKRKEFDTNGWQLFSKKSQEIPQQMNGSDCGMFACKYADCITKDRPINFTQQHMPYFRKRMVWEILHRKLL
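Test system: hSENP1 catalytic domain, recombinant; Amount: 20 pM final SENP1 enzyme; Medium: Tris pH 8 buffer plus EDTA, NaCl, BME, BSA, NP40, catalase; Schedule: 50 min enzyme reaction, room temperature, light-protected; Technique: FRET fluorescence in CFP and YFP emission channels; Controls: no-enzyme wells low, DMSO-plus-enzyme wells high control.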
An asterisk follows results filed as active. Hits are enriched below; roughly 4.4% of the tested compounds scored in any of these assays.

SMILES | NR3A LBD binder | EBI2 antag | MPTP block | SENP1 inh
CCc1nnc(NC(=O)c2ccc(-c3cccc(C(F)(F)F)c3)o2)s1 | -0.2 | 0.1 | -0.5 | -0.5
CCc1ccc(N(C(=O)c2csnn2)C(C(=O)NC(C)(C)CC)c2ccccn2)cc1 (stereo unspecified) | -0.7 | -0.7 | -2.8 | 1.0
Cc1cc(NC(=O)CSc2nnc(-c3ccc(O)cc3)o2)no1 | 0.5 | -12.1 | 1.3 | -0.1
COc1cc(C(=O)Nc2ccccc2N2CCOCC2)ccc1OCc1c(C)noc1C | 11.5* | 4.3 | -0.3 | 0.5
O=C(N/N=C/c1ccc(-c2cccc([N+](=O)[O-])c2)o1)c1cccs1 | 14.1* | 0.1 | -0.6 | 2.6
NC(=O)c1ccsc1NC(=O)COC(=O)c1ccccc1F | 0.5 | 0.7 | -0.6 | -4.1
O=C(O)CCC(=O)N1N=C(c2ccco2)CC1c1cccs1 (stereo unspecified) | -3.2 | 3.0 | 0.3 | -3.8
CN(C)c1ccc(/C=N/NC(=O)c2ccc3c(c2)OCCO3)cc1 | 21.1* | 11.4 | -0.6 | -29.8
COc1ccc(NC(=O)/C(Cl)=C(/Cl)S(=O)Cc2ccc(Cl)cc2)cn1 (stereo unspecified) | 0.0 | 71.4* | -6.2 | 0.5
Cc1ccc(OCC(=O)Nc2ccc(NC(=O)c3ccco3)cc2)c(C)c1 | 29.3* | 0.4 | -0.2 | -1.6
c1ccc2nc(N3CCCC3)c(N3CCCC3)nc2c1 | 11.2* | 9.2 | 0.8 | -22.8
O=C(N/N=C/c1cccc(Oc2ccccc2)c1)c1ccncc1 | 5.7 | 0.7 | -0.6 | -0.8
Cc1ccc(-c2nc(NC(=O)c3ccc(S(=O)(=O)N(CCC#N)CCC#N)cc3)sc2-c2ccccc2)cc1 | 10.3* | 29.0 | 1.4 | 0.4
CN(C)S(=O)(=O)c1ccc(C(=O)Nc2nc(-c3ccccc3)c(C(=O)c3ccccc3)s2)cc1 | 22.2* | 11.9 | 8.0 | -35.4
Cc1ccc2nc(-c3sc4nc(C)cc(C)c4c3N)[nH]c2c1 | 15.2* | 7.6 | 4.5 | -24.9
C=CCn1c(C)cc(C(=O)CSc2nc3ccccc3c(=O)[nH]2)c1C | 1.4 | 12.7 | 14.7 | -7.9
CC1(C)CC(=O)C2=C(C1)OC1OC(=O)CC21C (stereo unspecified) | 0.4 | -11.4 | -0.1 | 1.2
CC(C)(C)C(=O)Nc1ccc(S(=O)(=O)Nc2nccs2)cc1 | 1.8 | 0.3 | -0.3 | 2.6
COc1cc(/C=N/N(c2ccccc2)c2ccccc2)ccc1O | -5.3 | 4.0 | 3.3 | -1.1
Cc1cccc(-c2nc(CSc3nc4c(c(=O)[nH]3)CCC4)c(C)o2)c1 | 0.6 | -25.6 | 0.1 | -3.6
O=[N+]([O-])c1ccc(N/N=C/c2cccc(O)c2)cc1 | 26.0* | 23.0 | 2.5 | -18.2
CCOC(=O)C1=NOC(CNC(=O)c2c(-c3ccccc3Cl)noc2C)C1 (stereo unspecified) | 13.6* | 1.8 | -0.9 | 3.1
O=C(Nc1ccc(OCc2ccccc2)cc1)Nc1cccnc1 | 14.6* | -2.5 | 0.6 | 1.0
CCOc1ccc(-c2c(C(=O)N/N=C/c3cccc(Br)c3)nnn2-c2nonc2N)cc1 | 16.6* | 18.2 | -0.8 | 1.5
COc1ccc(CCC(=O)Nc2ccc(OC)c(S(=O)(=O)N3CCCCC3)c2)cc1OC | -1.2 | -0.4 | -0.8 | -1.2
SMILES | NR3A LBD binder | EBI2 antag | MPTP block | SENP1 inh
CCn1c2ccccc2c2cc(NC(=O)COC(=O)c3cc(S(N)(=O)=O)c(Cl)cc3Cl)ccc21 | 13.8* | -3.7 | 6.0 | 4.2
O=C(/C=C/c1ccco1)N1CCN(S(=O)(=O)c2ccccc2)CC1 | 2.6 | 9.1 | -0.3 | -8.8
COc1ccc(NC(=O)NCc2ccc(Cl)cc2)cc1 | 2.0 | 6.9 | -0.4 | 2.9
COc1ccc(CNC(=O)CCc2c(C)nc3cc(-c4ccccc4OC)nn3c2C)cc1 | 0.5 | 10.3 | -0.6 | 1.9
CN(C)c1nc(N/N=C/c2c[nH]c3ccccc23)nc(N2CCOCC2)n1 | 9.2 | 5.8 | -1.1 | 1.0
COc1cc(N=c2ssnc2Cl)cc(OC)c1 | 8.0 | 15.2 | -6.7 | 2.5
Fc1ccccc1CSc1nnc(-c2ccccc2)o1 | -0.3 | 2.1 | 1.5 | 1.2
Cc1cccc2c1-c1sc(C(=O)Nc3cccnc3)cc1CO2 | 18.5* | 12.3 | -0.4 | -59.2
